# Residue numbers refer to the chain shown, from its start.
# Experiments:
# DC-SIGN CRD wild type = target: T1, DC-SIGN CRD wild type (Homo sapiens, UniProt Q9NNX6); test: Dynamic light scattering of modified protein; settings: protein-compound ratios up to 1:10
# T1 sequence (Q9NNX6 253-404): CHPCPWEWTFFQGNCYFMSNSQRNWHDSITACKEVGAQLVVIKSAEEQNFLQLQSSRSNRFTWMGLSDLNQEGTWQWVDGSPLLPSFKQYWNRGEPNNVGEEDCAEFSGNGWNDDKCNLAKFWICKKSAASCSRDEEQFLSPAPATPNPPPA
# DC-SIGN CRD = target: T2, DC-SIGN CRD (Homo sapiens, UniProt Q9NNX6); test: Grating-coupled interferometry; type: binding; settings: mannose-PEG3 sensor; for EC50: EC50, GCI binding response, overnight incubation at RT
# T2 sequence (Q9NNX6 253-404): T1 sequence (Q9NNX6 253-404)
# DC-SIGN ECD = target: T3, DC-SIGN ECD (Homo sapiens, UniProt Q9NNX6); test: Plate-based horseradish peroxidase; type: biochemical
# T3 sequence (Q9NNX6 64-404): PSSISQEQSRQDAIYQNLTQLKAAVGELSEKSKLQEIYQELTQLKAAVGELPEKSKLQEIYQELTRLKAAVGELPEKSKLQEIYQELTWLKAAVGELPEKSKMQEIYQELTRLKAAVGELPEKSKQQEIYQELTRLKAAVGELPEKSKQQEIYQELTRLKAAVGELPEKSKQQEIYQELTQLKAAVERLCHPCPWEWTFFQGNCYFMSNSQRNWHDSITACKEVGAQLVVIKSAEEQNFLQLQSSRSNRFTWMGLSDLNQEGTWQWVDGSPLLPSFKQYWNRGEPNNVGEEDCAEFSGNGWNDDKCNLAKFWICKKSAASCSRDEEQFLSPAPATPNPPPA
# Outline: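 Purified DC-SIGN extracellular domain immobilized on plates. Incubated overnight at 4 °C or room temperature with test compound at 0.5 mM for the screen, or at a concentration series for dose-response (overnight, RT, or varied incubation times). After washing, HRP added; it binds via its own glycans. Bound HRP read by peroxidase activity relative to DMSO control. Hit cutoff ≥50% change. EDTA, mannan and mannose used as controls. Mean of three biological replicates.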
# DC-SIGN ECD K340R = target: T4, DC-SIGN ECD K340R (Homo sapiens, UniProt Q9NNX6, K340R); test: HRP binding assay with Lys mutant K340R; type: biochemical
# T4 sequence (Q9NNX6 64-404 K340R): T3 sequence (Q9NNX6 64-404) with K277R
# DC-SIGN ECD K373R = target: T5, DC-SIGN ECD K373R (Homo sapiens, UniProt Q9NNX6, K373R); test: HRP binding assay with Lys mutant K373R; type: biochemical
# T5 sequence (Q9NNX6 64-404 K373R): T3 sequence (Q9NNX6 64-404) with K310R
# DC-SIGN ECD K295R = target: T6, DC-SIGN ECD K295R (Homo sapiens, UniProt Q9NNX6, K295R); test: HRP binding assay with Lys mutant K295R; type: biochemical
# T6 sequence (Q9NNX6 64-404 K295R): T3 sequence (Q9NNX6 64-404) with K232R
# DC-SIGN CRD M270F = target: T7, DC-SIGN CRD M270F (Homo sapiens, UniProt Q9NNX6, M270F); test: Dynamic light scattering of modified protein, M270F mutant; settings: secondary site blocked
# T7 sequence (Q9NNX6 253-404 M270F): T1 sequence (Q9NNX6 253-404) with M18F
Compound,change of protein hydrodynamic size upon modification (DLS) (DC-SIGN CRD wild type),EC50 (DC-SIGN CRD) [µM],"Hill slope (nH), GCI (DC-SIGN CRD)","time dependency of dose-response after varying incubation times, HRP assay (DC-SIGN ECD; reaction quenched at different time points)","activity (EC50) on mutant compared to the wild type, HRP assay (DC-SIGN ECD K340R)","activity (EC50) on mutant compared to the wild type, HRP assay (DC-SIGN ECD K373R)","activity (EC50) on mutant compared to the wild type, HRP assay (DC-SIGN ECD K295R)",EC50 (DC-SIGN ECD) [µM],change of protein hydrodynamic size upon modification (DLS) (DC-SIGN CRD M270F),IC50 (DC-SIGN ECD) [µM],"screening outcome, activity change compared to the DMSO control (DC-SIGN ECD; 0.5 mM compound, overnight, cutoff ∼50% activity change)"
"COc1c(Nc2cc(C(F)(F)F)cc(C(F)(F)F)c2)c(=O)c1=O [Compound 33, 3-((3,5-bis(trifluoromethyl)phenyl)amino)-4-methoxycyclobut-3-ene-1,2-dione]",no increase in size,100,≈ 1,clear time dependency,EC50s similar to that of the wild type,drastically reduced activity,EC50s similar to that of the wild type,–,–,–,–
"O=C(ON1C(=O)CCC1=O)c1cc(C(F)(F)F)cc(C(F)(F)F)c1 [Compound 11, 2,5-dioxopyrrolidin-1-yl 3,5-bis(trifluoromethyl)benzoate]",induces oligomerization,200,–,–,No change in EC50,No change in EC50,No change in EC50,30,lack of oligomerization,–,–
"OC[C@H]1OC(O)[C@@H](O)[C@@H](O)[C@@H]1O (stereo partly shown) [mannose, reference compound]",–,–,–,–,–,–,–,–,–,11400,–
"O=Cc1cc2ccccc2cc1C=O [Compound 30, naphthalene‐2,3‐dicarbaldehyde]",–,–,–,–,–,–,–,–,–,–,potential inhibitor

# Reference: publication PMC12811664 (Angewandte Chemie (International Ed. in English), 2025)
